Results published in ChEMBL document CHEMBL4673235, “Synthesis and biological evaluation of ethacrynic acid derivatives bearing sulfonamides as potent anti-cancer agents” (Bioorg Med Chem Lett, 2020).

Key:
[1] = test system: MRC5; assay: Cytotoxicity against human MRC5 cells assessed as reduction in cell viability by CellTiter Glo luminescent assay; format: cell-based
Method in brief: (§1)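 CellTiter-Glo luminescent read-out of cellular ATP, taken as proportional to viable cell number; percentage viability measured and IC50 derived. MRC5 used as normal (non-cancer) line.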

[2] = test system: HL-60; assay: Cytotoxicity against human HL-60 cells assessed as cell viability at 10 uM by CellTiter Glo luminescent assay relative to control; format: functional; details: read-out: Activity
Method in brief: (§2)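 Single-concentration screen at 10 µM; percentage viability measured by CellTiter-Glo luminescent quantitation of ATP in metabolically active cells.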

[3] = test system: HCT-116; assay: Cytotoxicity against human HCT-116 cells assessed as reduction in cell viability by CellTiter Glo luminescent assay; format: functional, cell-based; method in brief: as §1
[4] = Selectivity index, ratio of IC50 for human MRC5 cells to IC50 for human HCT-116 cells by CellTiter Glo luminescent assay; format: toxicity; details: MRC5 cells versus HCT-116 cells, read-out: Ratio IC50
Method in brief: (§3)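 Safety ratio computed as IC50 in MRC5 normal cells divided by IC50 in the cancer line, both from CellTiter-Glo ATP-luminescence viability assays.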

[5] = test system: SK-OV-3; assay: Cytotoxicity against human SK-OV-3 cells assessed as reduction in cell viability by CellTiter Glo luminescent assay; format: functional, cell-based; method in brief: as §1
[6] = Selectivity index, ratio of IC50 for human MRC5 cells to IC50 for human PC-3 cells by CellTiter Glo luminescent assay; format: toxicity; details: MRC5 cells versus PC-3 cells, read-out: Ratio IC50; method in brief: as §3
[7] = test system: HL-60; assay: Cytotoxicity against human HL-60 cells assessed as reduction in cell viability by CellTiter Glo luminescent assay; format: functional, cell-based; method in brief: as §1
[8] = Selectivity index, ratio of IC50 for human MRC5 cells to IC50 for human A549 cells by CellTiter Glo luminescent assay; format: toxicity; details: MRC5 cells versus A549 cells, read-out: Ratio IC50; method in brief: as §3
[9] = Selectivity index, ratio of IC50 for human MRC5 cells to IC50 for human MCF7 cells by CellTiter Glo luminescent assay; format: toxicity; details: MRC5 cells versus MCF7 cells, read-out: Ratio IC50; method in brief: as §3
[10] = Selectivity index, ratio of IC50 for human MRC5 cells to IC50 for human U-87 MG cells by CellTiter Glo luminescent assay; format: toxicity; details: MRC5 cells versus U-87 MG cells, read-out: Ratio IC50; method in brief: as §3
[11] = Selectivity index, ratio of IC50 for human MRC5 cells to IC50 for human SK-OV-3 cells by CellTiter Glo luminescent assay; format: toxicity; details: MRC5 cells versus SK-OV-3 cells, read-out: Ratio IC50; method in brief: as §3
[12] = Selectivity index, ratio of IC50 for human MRC5 cells to IC50 for human HL60 cells by CellTiter Glo luminescent assay; format: toxicity; details: MRC5 cells versus HL60 cells, read-out: Ratio IC50
[13] = test system: U-87 MG; assay: Cytotoxicity against human U-87 MG cells assessed as reduction in cell viability by CellTiter Glo luminescent assay; format: functional, cell-based, U-87MG ATCC; method in brief: as §1
[14] = test system: PC-3; assay: Cytotoxicity against human PC-3 cells assessed as reduction in cell viability by CellTiter Glo luminescent assay; format: functional, cell-based; method in brief: as §1
[15] = test system: A549; assay: Cytotoxicity against human A549 cells assessed as reduction in cell viability by CellTiter Glo luminescent assay; format: functional, cell-based; method in brief: as §1
[16] = test system: MCF7; assay: Cytotoxicity against human MCF7 cells assessed as reduction in cell viability by CellTiter Glo luminescent assay; format: functional, cell-based; method in brief: as §1
[17] = test system: HCT-116; assay: Cytotoxicity against human HCT-116 cells assessed as cell viability at 10 uM by CellTiter Glo luminescent assay relative to control; format: functional; details: read-out: Activity; method in brief: as §2
[18] = Selectivity index, ratio of IC50 for human HL-60 cells to IC50 for human HCT-116 cells by CellTiter Glo luminescent assay; format: functional

Row | Structure (SMILES) | viability at 10 µM [2] [%] | IC50 [7] [nM] | viability at 10 µM [17] [%] | other results
1 | C=C(CC)C(=O)c1ccc(OCC(=O)NC2CCN(S(=O)(=O)c3cc(Cl)ccc3OC)CC2)c(Cl)c1Cl | 16 | 700 |  | IC50 [1]: 900 nM; IC50 [3]: 790 nM; selectivity ratio [4]: 1.13; IC50 [5]: 150 nM; selectivity ratio [6]: 11.8; selectivity ratio [8]: 16.3; selectivity ratio [9]: 9.27; selectivity ratio [10]: 2.93; selectivity ratio [11]: 6; selectivity ratio [12]: 1.28; IC50 [13]: 307 nM; IC50 [14]: 76 nM; IC50 [15]: 55 nM; IC50 [16]: 97 nM
2 | C=C(CC)C(=O)c1ccc(OCC(=O)NCCNS(=O)(=O)c2ccc(OC)cc2)c(Cl)c1Cl | 24 | 860 | 97 | 
3 | C=C(CC)C(=O)c1ccc(OCC(=O)NCCNS(=O)(=O)c2cccc3cccnc23)c(Cl)c1Cl | 20 | 1330 | 100 | 
4 | C=C(CC)C(=O)c1ccc(OCC(=O)NC2CCN(S(C)(=O)=O)CC2)c(Cl)c1Cl | 26 | 3330 | 73 | 
5 | C=C(CC)C(=O)c1ccc(OCC(=O)NC2CCN(S(=O)(=O)c3cccc4cccnc34)CC2)c(Cl)c1Cl | 34 | 970 | 84 | 
6 | C=C(CC)C(=O)c1ccc(OCC(=O)N2CCN(S(=O)(=O)c3ccc(C)cc3)CC2)c(Cl)c1Cl | 64 |  | 100 | 
7 | C=C(CC)C(=O)c1ccc(OCC(=O)NC2CCN(S(=O)(=O)c3ccc(OC)cc3OC)CC2)c(Cl)c1Cl | 11 | 860 | 90 | 
8 | C=C(CC)C(=O)c1ccc(OCC(=O)NC2CCN(S(=O)(=O)c3ccc(C)cc3)CC2)c(Cl)c1Cl | 25 | 980 | 100 | 
9 | C=C(CC)C(=O)c1ccc(OCC(=O)N2CCN(S(=O)(=O)c3cc(Cl)ccc3OC)CC2)c(Cl)c1Cl | 24 | 1410 | 75 | 
10 | COc1cccc2c1C(=O)c1c(O)c3c(c(O)c1C2=O)C[C@@](O)(C(=O)CO)C[C@@H]3O[C@H]1C[C@H](N)[C@H](O)[C@H](C)O1 [DOXORUBICIN] |  | 10 |  | IC50 [1]: 39 nM; IC50 [3]: 90 nM; IC50 [13]: 90 nM; IC50 [14]: 2 nM; IC50 [15]: 56 nM; IC50 [16]: 120 nM
11 | C=C(CC)C(=O)c1ccc(OCC(=O)N2CCN(S(=O)(=O)c3ccc(OC)c(OC)c3)CC2)c(Cl)c1Cl | 100 |  | 89 | 
12 | C=C(CC)C(=O)c1ccc(OCC(=O)NC2CCN(S(=O)(=O)c3ccc(OC)c(OC)c3)CC2)c(Cl)c1Cl | 25 | 1310 | 99 | 
13 | C=C(CC)C(=O)c1ccc(OCC(=O)N2CCN(S(=O)(=O)c3cccc4cccnc34)CC2)c(Cl)c1Cl | 28 | 2980 | 100 | 
14 | C=C(CC)C(=O)c1ccc(OCC(=O)NCCNS(=O)(=O)c2ccc([N+](=O)[O-])cc2)c(Cl)c1Cl | 27 | 580 | 59 | 
15 | C=C(CC)C(=O)c1ccc(OCC(=O)N2CCN(S(C)(=O)=O)CC2)c(Cl)c1Cl | 24 | 3390 | 68 | 
16 | C=C(CC)C(=O)c1ccc(OCC(=O)N2CCN(S(=O)(=O)c3ccc(OC)cc3)CC2)c(Cl)c1Cl | 17 | 590 | 21 | IC50 [1]: 100 nM; Ratio IC50 [18]: 12; IC50 [3]: 50 nM; selectivity ratio [4]: 2; IC50 [5]: 219 nM; selectivity ratio [6]: 4.03; selectivity ratio [8]: 1.54; selectivity ratio [9]: 1.78; selectivity ratio [10]: 0.48; selectivity ratio [11]: 0.45; selectivity ratio [12]: 0.16; IC50 [13]: 207 nM; IC50 [14]: 24 nM; IC50 [15]: 64 nM; IC50 [16]: 56 nM
17 | C=C(CC)C(=O)c1ccc(OCC(=O)N2CCN(S(=O)(=O)c3ccc([N+](=O)[O-])cc3)CC2)c(Cl)c1Cl | 24 | 3260 | 100 | 
18 | C=C(CC)C(=O)c1ccc(OCC(=O)NCCNS(=O)(=O)c2ccc(OC)cc2OC)c(Cl)c1Cl | 35 | 2790 | 77 | 
19 | C=C(CC)C(=O)c1ccc(OCC(=O)NCCNS(C)(=O)=O)c(Cl)c1Cl | 21 | 940 | 62 | 
20 | C=C(CC)C(=O)c1ccc(OCC(=O)NCCNS(=O)(=O)C2CCCCC2)c(Cl)c1Cl | 28 | 1340 | 91 | 
21 | C=C(CC)C(=O)c1ccc(OCC(=O)NCCNS(=O)(=O)c2ccc(C)cc2)c(Cl)c1Cl | 17 | 2370 | 100 | 
22 | C=C(CC)C(=O)c1ccc(OCC(=O)NC2CCN(S(=O)(=O)C3CCCCC3)CC2)c(Cl)c1Cl | 41 | 2940 | 61 | 
23 | C=C(CC)C(=O)c1ccc(OCC(=O)NC2CCN(S(=O)(=O)c3ccc([N+](=O)[O-])cc3)CC2)c(Cl)c1Cl | 23 | 2470 | 100 | 
24 | C=C(CC)C(=O)c1ccc(OCC(=O)NCCNS(=O)(=O)c2ccc(OC)c(OC)c2)c(Cl)c1Cl | 19 | 3360 | 97 | 
25 | C=C(CC)C(=O)c1ccc(OCC(=O)NCCNS(=O)(=O)c2cc(Cl)ccc2OC)c(Cl)c1Cl | 18 | 1600 | 78 | 
26 | C=C(CC)C(=O)c1ccc(OCC(=O)NC2CCN(S(=O)(=O)c3ccc(OC)cc3)CC2)c(Cl)c1Cl | 25 | 630 | 45 | IC50 [1]: 4320 nM; IC50 [3]: 1150 nM; selectivity ratio [4]: 3.75; IC50 [5]: 309 nM; selectivity ratio [6]: 38.6; selectivity ratio [8]: 63.8; selectivity ratio [9]: 33.8; selectivity ratio [10]: 18.1; selectivity ratio [11]: 14; selectivity ratio [12]: 6.85; IC50 [13]: 238 nM; IC50 [14]: 112 nM; IC50 [15]: 67 nM; IC50 [16]: 128 nM
27 | C=C(CC)C(=O)c1ccc(OCC(=O)N2CCN(S(=O)(=O)C3CCCCC3)CC2)c(Cl)c1Cl | 32 | 2320 | 100 | 
28 | C=C(CC)C(=O)c1ccc(OCC(=O)N2CCN(S(=O)(=O)c3ccc(OC)cc3OC)CC2)c(Cl)c1Cl | 15 | 3190 | 40 | 
